Results reported in ChEMBL document CHEMBL4513216, “Probing the Open Global Health Chemical Diversity Library for Multistage-Active Starting Points for Next-Generation Antimalarials” (ACS Infect Dis, 2020).

Assay: Toxicity liver stage against HepG2, at 10uM
Assay type: cell-based
Design: test concentration 10 uM, cell line HepG2-A16-CD81EGFP
Conditions: human, HepG2-A16-CD81EGFP cells; read-out: INHIBITION
Summary of the method: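 Uninfected HepG2-A16-CD81EGFP cells, 3 × 10^3 per well, 1536-well, plated on prespotted compound at 10 μM final, parasite-free screening media added to match infected plates; puromycin 10 μM positive, DMSO 0.5% negative; run in parallel with 48 h PbLuc assay at 37 °C, 5% CO2; viability by CellTiter-Glo luminescence, normalized to controls.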

SMILES | cytotoxicity at 10 µM
Cc1noc([C@@H]2C[C@H](NC(=O)NC3CCCCC3)CN2C)n1 | 3.23%
O=S1(=O)c2cnccc2OC(COc2ccccc2)CN1CC1CC1 (configuration not stated) | -1.16%
CCOC(=O)[C@H]1[C@@H](O)C(=O)N(C)C12CCN(C(=O)CC(C)C)CC2 | -5.12%
Cn1ccc2c(C(=O)NCCCN3CCOCC3)cccc21 | -0.452%
CSCCC(C)(O)CNC(=O)Nc1ccccc1C (configuration not stated) | -1.44%
CCOCC(=O)NCCc1nc(C2CC2)cc(C(F)(F)F)n1 | 1.01%
COC(=O)c1sccc1S(=O)(=O)N1CCC(Oc2cccc(C)n2)CC1 | 6.48%
Cc1cccnc1NC(=O)c1ccc(-n2cncn2)nn1 | -1.52%
Cn1ncc2c1C(COCC1CC1)CN(Cc1ccncc1)C2 (configuration not stated) | 7.22%
CN(C)C(=O)C1OC2(CCN(C(=O)c3ccoc3)CC2)c2ccccc21 (configuration not stated) | 5.63%
CCN(CC)C(=O)Cn1c(C)cc2nc(SC)n(CC(C)C)c(=O)c21 | -12.8%
COC[C@@]12CCO[C@@H]1CCN(C(=O)Cc1ccccc1F)C2 | -7.27%
CCCN(C(=O)CS(=O)(=O)c1ccccc1)c1cccc(C)c1 | 2.08%
O=C(O)Cn1nc(C2CC2)c2c(-c3ccco3)ccnc21 | -3.96%
Cn1nc(C(=O)N2CCCC2)c(F)c1NC(=O)Cc1ccccc1 | 1.41%
CCn1nccc1CNC(=O)C1CCCC1 | -18.5%
Cn1ccc(C(=O)N2CCCC2c2cc[nH]n2)n1 (configuration not stated) | -1.26%
CC(C)C(=O)N1CCC(c2nc3ccccn3c2NC(C)(C)C)CC1 | 5.86%
CC(=O)N1CCC(CCc2ccnc(NC(=O)c3ccccn3)c2)CC1 | 0.15%
O=C(NCc1ccccc1)C1CN(c2ccccn2)CCO1 (configuration not stated) | -2.44%
O=C(CCn1c(C(F)F)cc2cccnc21)NC1CC1 | -1.71%
Cc1cc(C)nc(C2CCN(C(=O)CCn3nnc4ccccc43)C2)n1 (configuration not stated) | -0.834%
O=C(c1cccc2cccnc12)N1CC[C@@]2(CCCO2)[C@@H](O)C1 | -23.8%

SMILES | cytotoxicity at 10 µM
Cc1nc(C2CCCN2C(=O)Cc2ccc3c(c2)OCO3)nc(O)c1C (configuration not stated) | -34.9%
Nc1cncc(C(=O)N2Cc3ccccc3OC3(CCOCC3)C2)c1 | 11.9%
CC(=O)N1CCC(c2nccnc2Nc2ncc(C)s2)CC1 | 10.1%
O=C(Cc1ccsc1)N1CCOC(c2nc(-c3ncccn3)no2)C1 (configuration not stated) | -7.83%
CNc1ncc(CN2CCC(c3nnsc3S(C)(=O)=O)CC2)cn1 | -0.085%
COc1ccc(CN2CCC(c3cc(O)nc(C)n3)C2)c(F)c1 (configuration not stated) | 0.442%
Cc1nc(C2CCN(S(=O)(=O)c3ccc(Cl)cc3)CC2)n[nH]1 | 10.6%
Cc1oc(-c2ccco2)nc1CN1CCc2cnc(C(C)C)nc2C1 | 0.0371%
CSc1c[nH]nc1NS(=O)(=O)c1cc(F)ccc1Cl | -7.23%
Cc1cnn(CC(C)Nc2nc3ccccc3o2)c1 (configuration not stated) | -9.49%
c1cc(NCc2ccsc2)cc(-c2nnc[nH]2)c1 | -54.5%
CC(C)N(C(=O)Cn1cc(Cl)cn1)c1ccccc1 | -1.18%
COc1cccnc1NC(=O)COC1CCCC1 | 8.06%
N#CCCN(Cc1cccnc1)C(=O)c1ccn(-c2ccccc2)n1 | 13.9%
Cc1nc(C)c(S(=O)(=O)NC(=O)c2ccsc2)s1 | -6.85%
CCCc1noc(C(C)S(=O)(=O)Cc2nc(C3CC3)no2)n1 (configuration not stated) | -9.02%
Cc1oc(NC(=O)C(C)N2CCN(CCO)CC2)c(C#N)c1C (configuration not stated) | -13.6%
CCCn1cc(NC2CCSCC2)cn1 | -1.88%
CCOC(=O)N1CCN(C(=O)C2CC(=O)N(c3ccccc3Br)C2)CC1 (configuration not stated) | -7.22%
Cc1nnc(CN(C)C2CCN(CCc3cccs3)C2)n1C (configuration not stated) | -3.67%
CNS(=O)(=O)CC1CCCN1C(=O)c1ccc2cc[nH]c2c1 (configuration not stated) | -0.651%
O=c1c2cccnc2cnn1CC(O)c1ccc(Br)cc1 (configuration not stated) | -2.59%
CCc1noc(CS(=O)(=O)CC=C(C)C)n1 | 5.41%

SMILES | cytotoxicity at 10 µM
O=S(=O)(NCc1cccnc1OC1CCCC1)N1CCCCC1 | -3.82%
Cc1nc2n(n1)CC(NCC(=O)N(C)Cc1cccs1)CC2 (configuration not stated) | -0.189%
CNC(=O)C(C)(C)CNC(=O)Nc1ccncc1C | -12.1%
O=C1CC(N(C(=O)CCc2cc(F)ccc2F)C2CC2)C(=O)N1 (configuration not stated) | 3.62%
Cc1ccc(-c2nnc(C(C)N3CCc4cncnc4C3)o2)cc1 (configuration not stated) | 0.776%
Cc1nc(CN(C)c2cc(N3CCCC3CO)ncn2)cs1 (configuration not stated) | 4.53%
Cn1cc(CNc2cnn(CC3CCCO3)c2)c(-c2ccncc2)n1 (configuration not stated) | 4.4%
COc1ccc(CNC2CCN(c3ccccc3)C2)c(OC)c1OC (configuration not stated) | 7.49%
CO[C@H]1CO[C@@]2(CCCN(C(=O)C3CC=CC3)C2)C1 | -98.6%
Cc1csc2ncc(-c3ccnc(N4CCCC[C@@H]4CO)n3)c(=O)n12 | 9.12%
CCCc1nnc2sc(C3CCN(CC)CC3)nn12 | 4.6%
Cn1c(CN2CCCC(Cn3cc(CCO)nn3)C2)cc2ccccc21 (configuration not stated) | -0.849%
Cn1cc(Cl)c(CN2CCCC(Cn3cc(CO)nn3)C2)n1 (configuration not stated) | 1.18%
CCc1ncc(C(=O)N(C)C(C)c2ccc3c(c2)OCCO3)cn1 (configuration not stated) | -2.96%
COCCN(Cc1cnn(C)c1)C(=O)C1COc2c(cccc2OC)C1 (configuration not stated) | -11.9%
CC(C)Oc1ccc2c(NC(=O)[C@H](C)O)nn(CC(F)(F)F)c2c1 | -4.87%
OC1CCCN(CCNc2ncc(Cl)cc2F)C1 (configuration not stated) | 8.81%
CCCN1CCN(C(=O)c2ccnc(N)c2)[C@H]2CS(=O)(=O)C[C@H]21 | 2.77%
COCCNc1nc2c(c(NCC3CCOC3)n1)CCNCC2 (configuration not stated) | -2.85%
Cc1c(C(=O)N(C)c2ccccc2)cccc1N(C)S(C)(=O)=O | 6.36%
COc1ccc(CNC(=O)CCN2CCOC(C(F)(F)F)C2)cc1 (configuration not stated) | 4.3%
CCc1cc(O)nc(C2CCCN2C(=O)c2cccnc2)n1 (configuration not stated) | -1.54%
CCc1nc(C2CCCN2CC(=O)Nc2cc(C)on2)no1 (configuration not stated) | -3.08%

SMILES | cytotoxicity at 10 µM
CCc1nnc(CN2CCCCC2Cn2nc(C)nc2C)o1 (configuration not stated) | -2.4%
CC1CCN(CCNC(=O)C(C)n2cncn2)CC1 (configuration not stated) | -9.12%
Cc1ccoc1C(=O)NC1CCN(CC(=O)N(C)c2ccccc2)CC1 | -2.93%
CC(c1nc(C(C)(C)C)no1)N1CCN(Cc2ccco2)CC1 (configuration not stated) | -5.02%
CN(C)c1cc(C(=O)N2CCCC2c2cnn(C)c2)ccn1 (configuration not stated) | -1.39%
CCCN(CC)c1ccc(C(=O)N2CCCC2c2cnn(C)c2)cn1 (configuration not stated) | -6.75%
CN(C)S(=O)(=O)c1ccc(CN2CCCC2c2cccs2)o1 (configuration not stated) | -3.31%
Cn1cc(C2CCCN2C(=O)c2ccc(NC3CC3)nc2)cn1 (configuration not stated) | -14.4%
Cc1ncc2c(n1)CN(Cc1nnc(-c3ccccc3)o1)CC2 | -9.77%
Cc1ccccc1OCCCC(=O)NCC1CN(C)CCO1 (configuration not stated) | -8.69%
Cc1cnn(CC2CCCN2Cc2cc(C)no2)c1 (configuration not stated) | -1.66%
Cc1nc(C)n(CC2CN(Cc3cscn3)CCO2)n1 (configuration not stated) | -4.22%
CCCc1noc(CN2CCC(C(=O)Nc3cnn(CC)c3)CC2)n1 | -0.988%
CCOc1ncccc1CNCc1c(C(C)C)nn(C)c1N(C)C | -8.19%
Cc1ccc(CNC(=O)CN2C=Nc3ccccc3S2(=O)=O)s1 | 0.347%
Cc1ccc(CC(=O)N2CSCC2C(=O)N(C)Cc2ccco2)o1 (configuration not stated) | -4.32%
CC(NC(=O)c1ccc2c(c1)OCC(=O)N2)c1ccccc1F (configuration not stated) | -4.42%
CC(=O)Nc1nc(C(=O)N2CCCC(c3cc(C)[nH]n3)C2)cs1 (configuration not stated) | -8.85%
Cc1ccc(N2CCCN(C(=O)C(C(C)C)n3cncn3)CC2)nn1 (configuration not stated) | -5.99%
O=C(c1cccc(Cn2ccnc2)c1)N1CCCC(n2ccnc2)C1 (configuration not stated) | -6.61%
Cc1ccc(C(=O)N2CCN(Cc3nc(C(C)C)no3)CC2)c(=O)[nH]1 | -7.67%
CCc1cccc(N2CCC(NC(=O)c3ccc(=O)[nH]n3)CC2)c1 | 5.8%
CNC(=O)NC(=O)Cn1cc(-c2ccccc2)cn1 | 3.37%

SMILES | cytotoxicity at 10 µM
N#Cc1cc(NS(=O)(=O)c2ccc(C(=O)O)cc2F)ccc1F | -10.9%
Cc1cccc(NC(=O)NCCCn2nc3ccccn3c2=O)c1C | -6.73%
O=C(c1cc2cc(F)ccc2[nH]1)N1CCC(Nc2cccnn2)CC1 | -5.97%
CC(c1cccc(S(N)(=O)=O)c1)N(C)CCOc1ccccc1 (configuration not stated) | -3.83%
CCc1nccn1C1CCCN(C(=O)Cc2cn3ccccc3n2)C1 (configuration not stated) | -2.72%
Cc1cnn(CC2CCCN2C(=O)c2nccc3ccccc23)c1 (configuration not stated) | -2.14%
CNS(=O)(=O)c1ccc(CNC(=O)NCC2CCOC2)cc1 (configuration not stated) | -2.65%
CC(Cn1cncc1-c1cnn(Cc2ccccc2)c1)N1CCCCC1 (configuration not stated) | 6.58%
COCC1CN(Cc2ccsc2)Cc2nn(C)cc21 (configuration not stated) | 5.15%
CNC(=O)[C@H]1C[C@@H]2CN(Cc3c(C)noc3C)C[C@@H]2N1C(C)=O | -108%
COc1cccc(CN2CCCC(c3nn(C)c4nccnc34)C2)c1 (configuration not stated) | -11.2%
c1cncc(COC[C@@H]2CCC[C@]23CNCCO3)c1 | -96.1%
CN(C)CC(=O)N1CCOC2(CCCN(c3ncccc3F)C2)C1 (configuration not stated) | -9.84%
O=C(O)CC1CN(Cc2ccccc2)CCO1 (configuration not stated) | 6.54%
O=C([C@H]1C[C@H]2OCC[C@H]2N(C(=O)c2ccccn2)C1)N1CCCCO1 | 13.1%
COCC1CC2(CCN(Cc3cccnc3)CC2)CN1c1ncccn1 (configuration not stated) | 3.71%
COc1ccccc1CCNC(=O)C1CCC(Cn2cnnn2)CC1 (configuration not stated) | 1.61%
CSc1nccc(N2C[C@H]3CC[C@@H](C2)N(CC2CCC2)C3=O)n1 | 1.88%
Cc1cc(C)cc(N2CCN(C(=O)CCN3C[C@H]4CC[C@@H]3C4)CC2=O)c1 | -4.76%
C=c1ncsc1=C1NN=C(C2CCCN2C(=O)CCn2ccc(C)n2)O1 (configuration not stated) | 1.66%
